According to ChEMBL document CHEMBL5120934, “Development of Urea-Bond-Containing Michael Acceptors as Antitrypanosomal Agents Targeting Rhodesain” (ACS Med Chem Lett, 2022):

Legend:
[1] = target: Rhodesain (Trypanosoma brucei rhodesiense) (UniProt Q95PM0); test: Binding affinity to recombinant Trypanosoma brucei rhodesiense rhodesain assessed as binding constant measured at second inhibition step using Cbz-Phe-Arg-AMC as fluorogenic substrate measured for 10 mins every 30 seconds by fluorescence microplate reader assay
Summary of the method: (§1)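 Rhodesain activity was followed fluorogenically with the substrate Cbz-Phe-Arg-AMC. Inhibitors were serially diluted and assayed down to the concentration giving minimal inhibition. Irreversible inhibition was characterized by Ki and kinact (the rate of covalent E-I complex formation), and k2nd was calculated as kinact/Ki.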

[2] = target: Rhodesain (Trypanosoma brucei rhodesiense) (UniProt Q95PM0); test: Binding affinity to recombinant Trypanosoma brucei rhodesiense rhodesain assessed as Kinact using Cbz-Phe-Arg-AMC as fluorogenic substrate measured for 10 mins every 30 seconds by fluorescence microplate reader assay; summary of the method: as §1
[3] = target: Rhodesain (Trypanosoma brucei rhodesiense) (UniProt Q95PM0); test: Inhibition of Trypanosoma brucei rhodesiense rhodesain at 0.1 uM using Cbz-Phe-Arg-AMC as fluorogenic substrate measured for 10 mins every 30 seconds by fluorescence microplate reader assay
Summary of the method: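 Single-concentration fluorogenic screen against rhodesain with the substrate Cbz-Phe-Arg-AMC, each compound at 0.1 μM. DMSO served as the negative control and E-64 as the positive control. The read-out was percentage inhibition.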

[4] = target: Replicase polyprotein 1ab (Severe acute respiratory syndrome coronavirus 2) (UniProt P0DTD1); test: Inhibition of C-terminal His-tagged SARS-CoV-2 MPro expressed in Escherichia coli BL21(DE3) at 100 uM using Dabcyl-KTSAVLQSGFRKME-Edans as fluorogenic substrate incubated for 10 mins by FRET assay
Summary of the method: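 Single-concentration preliminary screen of viral main protease at 100 μM. Read-out is percentage inhibition of protease activity. No follow-up dilution series or mode-of-inhibition kinetics were run.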

Trypanosoma brucei = test: Antitrypanosomal activity against bloodstream form of Trypanosoma brucei; type: functional; settings: read-out: ED50 (the source's name)
[5] = target: Rhodesain (Trypanosoma brucei rhodesiense) (UniProt Q95PM0); test: Inhibition of Trypanosoma brucei rhodesiense rhodesain expressed in pichia pastoris assessed as binding constant measured at second inhibition step using Z-Phe-Arg-N-methylcoumarin as substrate by fluorometric assay

Sequence of Rhodesain (Trypanosoma brucei rhodesiense) (Q95PM0 1-450): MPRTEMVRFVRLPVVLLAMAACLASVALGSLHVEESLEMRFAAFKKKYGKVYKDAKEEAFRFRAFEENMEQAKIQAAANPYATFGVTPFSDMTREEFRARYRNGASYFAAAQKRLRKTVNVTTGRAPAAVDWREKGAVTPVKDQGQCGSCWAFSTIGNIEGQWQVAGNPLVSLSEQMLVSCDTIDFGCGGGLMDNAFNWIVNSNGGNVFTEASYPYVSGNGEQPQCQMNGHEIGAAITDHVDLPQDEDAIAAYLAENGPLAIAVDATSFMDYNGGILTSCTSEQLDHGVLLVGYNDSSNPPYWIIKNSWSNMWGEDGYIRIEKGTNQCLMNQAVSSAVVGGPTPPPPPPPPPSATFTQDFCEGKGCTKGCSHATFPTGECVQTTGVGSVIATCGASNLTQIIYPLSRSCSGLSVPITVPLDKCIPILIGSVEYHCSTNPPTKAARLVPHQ

SMILES | K [1] | Kinact [2] [min⁻¹] | inhibition [3] [%] | inhibition [4] [%] | EC50 (Trypanosoma brucei) [nM] | K [5]
CC(=O)/C=C/[C@H](CCc1ccccc1)NC(=O)[C@H](CC(C)C)NC(=O)Nc1ccc(C)cc1 | 10400 10^3/M/min | 0.0042 | – | – | – | –
CC(=O)/C=C/[C@H](CCc1ccccc1)NC(=O)[C@H](CC(C)C)NC(=O)Nc1ccc(Cl)cc1C | 14000 10^3/M/min | 0.0123 | – | – | – | –
COc1ccc(NC(=O)N[C@@H](Cc2ccccc2)C(=O)N[C@H](/C=C/C(C)=O)CCc2ccccc2)cc1 | – | 0.0059 | > 80 | 33 | – | –
CC(=O)/C=C/[C@H](CCc1ccccc1)NC(=O)[C@H](Cc1ccccc1)NC(=O)Nc1cccc2ccccc12 | – | 0.0084 | > 80 | 33 | – | –
CC(=O)/C=C/[C@H](CCc1ccccc1)NC(=O)[C@H](Cc1ccccc1)NC(=O)Nc1ccc(F)cc1 | – | 0.0021 | > 80 | 33 | – | –
CC(=O)/C=C/[C@H](CCc1ccccc1)NC(=O)[C@H](Cc1ccccc1)NC(=O)Nc1ccc(C)cc1 | 10400 10^3/M/min | 0.0023 | > 80 | 33 | – | –
CN1CCN(C(=O)N[C@@H](Cc2ccccc2)C(=O)N[C@H](/C=C/S(=O)(=O)c2ccccc2)CCc2ccccc2)CC1 [K-777] | – | – | – | – | 900 | 9000 10^3/M/min
CC(=O)/C=C/[C@H](CCc1ccccc1)NC(=O)[C@H](Cc1ccccc1)NC(=O)Nc1c(F)cccc1F | – | 0.0022 | > 80 | 33 | – | –
CC(=O)/C=C/[C@H](CCc1ccccc1)NC(=O)[C@H](Cc1ccccc1)NC(=O)Nc1ccc(Cl)cc1C | 14700 10^3/M/min | 0.0053 | > 80 | 33 | – | –
CC(=O)/C=C/[C@H](CCc1ccccc1)NC(=O)[C@H](Cc1ccccc1)NC(=O)Nc1ccc(Cl)cc1 | – | 0.0023 | > 80 | 33 | – | –
CC(=O)/C=C/[C@H](CCc1ccccc1)NC(=O)[C@H](Cc1ccccc1)NC(=O)Nc1ccc(Cl)cc1C(F)(F)F | – | 0.006 | > 80 | 33 | – | –
CC(=O)/C=C/[C@H](CCc1ccccc1)NC(=O)[C@H](Cc1ccccc1)NC(=O)Nc1ccccc1 | 16700 10^3/M/min | 0.0021 | > 80 | 33 | – | –
